Compound activity deposited in PubChem by several laboratories.
p97 inhibitor: inhibitors of human p97 ATPase | P55072 | recombinant p97 ATPase, Kinase-Glo ATP luminescence, 3 h | inhibition, % at 8 µM | 220,000 tested, 0.42% active | AID 1481; in the data active means inhibition above about 15%;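 further: 0% = DMSO vehicle and 100% = wells lacking enzyme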
Target sequence (P55072 whole entry, looked up): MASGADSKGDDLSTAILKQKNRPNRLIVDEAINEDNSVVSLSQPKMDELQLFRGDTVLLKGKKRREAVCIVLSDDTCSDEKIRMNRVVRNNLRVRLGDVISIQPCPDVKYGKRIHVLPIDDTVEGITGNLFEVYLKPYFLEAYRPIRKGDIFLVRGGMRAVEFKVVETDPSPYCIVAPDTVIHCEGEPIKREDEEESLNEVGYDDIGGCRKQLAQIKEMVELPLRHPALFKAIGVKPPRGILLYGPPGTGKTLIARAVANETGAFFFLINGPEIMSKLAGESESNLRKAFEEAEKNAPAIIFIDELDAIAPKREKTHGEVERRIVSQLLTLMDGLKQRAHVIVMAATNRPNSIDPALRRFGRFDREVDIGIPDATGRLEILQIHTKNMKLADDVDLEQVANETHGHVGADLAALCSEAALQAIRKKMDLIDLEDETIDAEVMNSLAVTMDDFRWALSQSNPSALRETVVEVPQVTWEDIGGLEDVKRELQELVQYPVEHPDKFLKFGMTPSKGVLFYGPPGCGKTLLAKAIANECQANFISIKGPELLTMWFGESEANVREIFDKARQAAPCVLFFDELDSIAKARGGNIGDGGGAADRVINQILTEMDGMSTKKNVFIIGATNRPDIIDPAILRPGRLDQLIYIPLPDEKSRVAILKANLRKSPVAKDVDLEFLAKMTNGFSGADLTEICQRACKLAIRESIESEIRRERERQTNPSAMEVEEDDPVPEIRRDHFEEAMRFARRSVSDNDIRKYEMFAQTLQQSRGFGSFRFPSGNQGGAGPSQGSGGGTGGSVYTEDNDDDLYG
RBBP9 inh: human RBBP9 hydrolase inhibition; inhibition, % at 7.94 µM; recombinant RBBP9, FP-Rh probe fluorescence polarization; 220,000 tested, 0.2% active;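 active means inhibition above the campaign mean of all tested compounds plus 3 SD, cut at about 14% in these data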;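 further: plate controls were DMSO wells with RBBP9 for no effect and wells lacking RBBP9 protein for full effect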
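Controls: DMSO-treated enzyme wells and wells lacking RBBP9 | Material: RBBP9 protein | Technique: Fluorescence polarization | Replication: Single well per compound, no replicates | Buffer or medium: Tris-NaCl-Pluronic buffer, pH 8.0 | Timing: 30 min compound preincubation, 45 min probe labeling, 25 °C | Read-out basis: Percent inhibition from mP, scaled between DMSO and no-protein wells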
zVAD death inh: L929 zVAD cell death inhibition; L929 zVAD necroptosis rescue, ATP luminescence, 24 h; with zVAD 60 µM; viability rescue, % at 10 µM; 220,000 tested, 0.38% active; AID 1377;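 active means activation, scaled between plate controls, above about 75%, limit read from the data; inactive means activation under that limit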;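 further: 0% = zVAD with DMSO and 100% = DMSO alone without zVAD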
TNF necrop inh: blocks TNF-alpha induced death of Jurkat FADD-/- cells | Jurkat FADD-/- TNF necroptosis rescue, ATP luminescence, 24 h; 0 = TNF only, 100 = no-TNF cells | activation (protection from cell death), % at 10 µM | 220,000 tested, 0.068% active;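 active means activation, meaning protection from cell death, of at least 50% relative to plate controls; inactive means activation below 50%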;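 further: necroptosis triggered by 40 ng/mL TNF-alpha added together with compound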
Wee1 stabilizer: blocks degradation of human Wee1 kinase; P30291; HeLa Luc-Wee1K328M stability, luciferase luminescence; 100% = proteasome inhibitor MG132 effect; reporter increase, % at 5 µM; 220,000 tested, 1.2% active;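 active means activation above the mean of all tested compounds plus 3 SD, set per screening run, cut at about 8.8% in these data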;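 further: cells exposed to compound for 20 h before luminescence read; 0% = DMSO alone and 100% = MG132 at 30 µM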
PfM18AAP inh: PfM18AAP enzyme inhibition | recombinant PfM18AAP, H-Glu-NHMec fluorogenic cleavage | inhibition, % at 7.35 µM | 290,000 tested, 1.2% active | AID 1822;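 active means inhibition above the campaign mean inhibition over all tested compounds plus 3 SD, cut at about 28% in these data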;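 further: 0% = plate median of test compound wells and 100% = 2 mM ZnCl2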
Wee1 stab conf: confirmation of human Wee1 degradation inhibitors | AID 1410 | HeLa Luc-Wee1K328M degradation, luminescence; vehicle 0%, proteasome-blocked wells 100% | shares compounds with Wee1 stabilizer | 1,100 tested, 4% active | activation, % at 5 µM; in the data active means activation above about 8.9%
The depositor's hits bear a star; nt = not tested or not shown. Sampled rows, rich in hits. Any-hit rate of the full collection: about 2.7%.

SMILES	p97 inhibitor	RBBP9 inh	zVAD death inh	TNF necrop inh	Wee1 stabilizer	PfM18AAP inh	Wee1 stab conf
O=c1[nH]c(=S)[nH]cc1Oc1ccc(Cl)cc1Cl	5.4	3.4	-0.2	2.0	9.0*	9.0	nt
CC1(C)Nc2ccccc2C(=O)N1NS(=O)(=O)c1ccccc1	5.4	-1.5	1.6	1.2	11.2*	-5.3	4.6
Cc1ccc(C(=O)Nc2sc(C)c(C)c2C(=O)c2ccccc2)cc1	3.8	-3.0	1.5	1.7	3.7	-1.4	nt
C=CCn1c(CNC(=O)c2ccccc2F)nnc1SCc1nc2ccccc2c(=O)[nH]1	3.6	-8.6	2.6	1.5	2.6	2.2	nt
NC(=O)NC(CC(=O)N1CCc2ccccc2C1)c1ccc(Cl)cc1 (centres undefined)	nt	nt	nt	nt	nt	1.8	nt
S=c1[nH]c2ccccc2o1	-2.6	-8.0	0.2	-0.6	-0.8	3.5	nt
Cc1nn(C)c(C(=O)NNC(=S)NCC(C)C)c1Cl	-4.2	-9.1	-0.4	0.8	2.6	-1.9	nt
COc1ccc(/C=C/C(=O)O/N=C(\N)c2ccccc2)cc1OC	-1.3	-1.7	-0.3	0.4	17.0*	2.1	0.0
CC1CCCCC1NC(=O)COC(=O)c1c2c(nc3ccccc13)/C(=C/c1ccco1)CC2 (centres undefined)	2.5	-6.4	2.1	-2.9	11.3*	11.4	-0.5
Cc1ccc(-n2nc(-c3ccccc3)cc2Nc2ccccc2N)cc1	3.8	-8.2	1.7	-0.2	11.1*	3.3	1.9
Cc1cc(O)c(NC(=O)c2cc([N+](=O)[O-])ccc2Cl)cc1C	7.8	-7.4	4.1	5.4	44.9*	-3.1	3.6
NS(=O)(=O)c1cccc(NS(=O)(=O)c2ccc(/C=C/C(=O)O)cc2)c1	6.0	-13.3	1.3	1.4	-0.9	2.9	nt
CC1C/C(=N/NC(=O)c2ccc(CSc3nc4ccccc4[nH]3)cc2)CC(C)(C)C1 (centres undefined)	7.8	-29.4	1.1	2.0	5.1	8.1	nt
COC(=O)c1cn(C(=O)c2cc(OC)cc(OC)c2)c2ccccc12	nt	nt	nt	nt	nt	-0.6	nt
CCc1cc2cc(C)cc(C)c2nc1SCC(=O)Nc1cc(C)on1	1.2	-4.3	6.8	-0.3	11.0*	-3.4	-0.2
CC(C)(C)NC(=O)C(c1ccc(F)cc1)N(Cc1cccs1)C(=O)c1ccc(CN2CCOCC2)o1 (centres undefined)	-2.9	-13.4	-0.4	-0.2	10.9*	-8.7	1.6
O=C(CSc1ccc(-c2cccnc2)nn1)Nc1ccccc1C(F)(F)F	nt	nt	nt	nt	nt	-2.7	nt
O=C(CN1N=C(c2ccc(Cl)cc2)CCC1=O)NCc1cccs1	3.7	-10.2	0.9	2.0	11.7*	2.4	-1.7
O=C(C1CCCN(Cc2ccccc2Br)C1)N1CCCCC1 (centres undefined)	-3.8	-12.4	-0.8	5.8	10.5*	0.6	nt
Cc1ccc(NC(=O)Cn2nnc(-c3ccccc3NC(=O)c3cccs3)n2)cc1	-0.1	-12.5	-1.6	-15.4	13.6*	5.4	4.9
O=C(Nc1ccc(Cl)cc1)NC1CCCCC1	0.5	-7.0	0.4	8.8	11.1*	2.7	5.9
COc1ccc(-n2nnnc2S(=O)(=O)CC(=O)N2CCCCC2)cc1	3.9	5.5	79.3*	-15.6	1.8	-26.4	nt
COc1ccccc1CC1CC(=O)N(c2cccc(Cl)c2C)C1=O (centres undefined)	nt	nt	nt	nt	nt	2.5	nt
CO/N=C(\CCC(=O)O)c1cccs1	1.4	-3.5	-0.1	-0.4	2.1	-3.1	nt
O=C(NNC(=O)c1cccnc1)c1ccncc1	nt	nt	nt	nt	nt	-0.8	nt
Cc1ccc(NC(=O)c2cncc(Br)c2)c(O)c1	9.5	-4.8	0.7	1.1	12.2*	5.8	1.1
CCCCNC(=O)NC12CC3CC(CC(C3)C1)C2	4.9	4.2	4.3	-0.1	22.4*	-3.3	3.4
